In the library only some 2.4% were active in any assay of this set; here they are far more common.
m5-HT2A agonist – activates the mouse 5-HT2A serotonin receptor. P35363. CHO-K1 mHTR2A beta-arrestin complementation, luminescence; percent of 30 µM serotonin response. activation, % at 7.6 µM. 360,000 compounds, 0.66% hits. AID 624169;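 active means activation above a run cutoff, the mean activation of all tested compounds plus 3 SD, cut at about 14% in these data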
MIN6 prolif-1 – inducers of beta-cell replication in MIN6 cells | proliferation, % at 10 µM | MIN6 cells proliferation, ATPlite luminescence, 48 h; cells starved in 0.2% serum; 100% = growth in 10% serum | 330,000 compounds, 0.29% hits;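 active means compounds whose signal lies at least 3.5 SD above the mean of all wells on their plate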
Ins promoter up – MIN6 insulin promoter up-regulation. MIN6 insulin promoter-GFP reporter, high-content imaging; stronger effect = higher value. 190,000 compounds, 0.3% hits. AID 1625. z-score at 5 µM;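 active means z-score above 3 at 5 µM with at least 500 cells counted in the well; inconclusive means wells under 500 cells, flagged as cytotoxic or low count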
SR-BI uptake up – enhances SR-BI lipid uptake from DiI-HDL; CHO ldlA[mSR-BI] cells, DiI-HDL uptake fluorescence, 3 h; 100 = double the neutral-control signal; activation, % at 12.5 µM; 320,000 compounds, 0.096% hits;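 active means mean replicate activation of at least 60% and every replicate at or above 60%; inconclusive means mean or all-replicate condition met, but not both; inactive means mean below 60% and not all replicates reaching 60%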
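material = CHO ldlA[mSR-BI] cells | medium = Ham's F12 with 0.5% BSA, HEPES 25 mM, pH 7.4 | reagent = fluorescent DiI-HDL, 10 µg/mL final | compound dosing = single-point compound dose | incubation = 3 h, 37 °C | measured by = bottom-read fluorescence, 550/595 nm | measure = HDL uptake via cellular fluorescence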
SR-BI DiI inh – blocks mouse SR-BI lipid uptake from DiI-HDL. AID 488896. 320,000 compounds, 0.96% hits. ldlA[mSR-BI] CHO cells, DiI-HDL uptake fluorescence, 3 h. Q61009. inhibition, % at 12.5 µM;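 active means mean replicate inhibition of at least 70% and a set share of replicates each scoring 70 or more; inconclusive means meets just one of the two criteria; inactive means fails both criteria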
Target sequence (Q61009 whole entry, looked up): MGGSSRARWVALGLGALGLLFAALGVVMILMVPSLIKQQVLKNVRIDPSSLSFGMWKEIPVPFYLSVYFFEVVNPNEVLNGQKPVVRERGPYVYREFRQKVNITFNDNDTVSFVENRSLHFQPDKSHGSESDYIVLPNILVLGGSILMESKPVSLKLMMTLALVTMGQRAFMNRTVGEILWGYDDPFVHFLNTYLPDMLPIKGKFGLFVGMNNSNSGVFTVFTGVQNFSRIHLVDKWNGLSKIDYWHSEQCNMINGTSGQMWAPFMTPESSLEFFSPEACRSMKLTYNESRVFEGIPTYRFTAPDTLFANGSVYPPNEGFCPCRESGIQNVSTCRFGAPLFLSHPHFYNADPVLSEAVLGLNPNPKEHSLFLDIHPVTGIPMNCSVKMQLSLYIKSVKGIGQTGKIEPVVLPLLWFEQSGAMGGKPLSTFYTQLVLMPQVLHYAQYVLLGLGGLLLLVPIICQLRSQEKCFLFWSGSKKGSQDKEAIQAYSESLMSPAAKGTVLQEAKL
Calb FLC – affects C. albicans growth with fluconazole | growth inhibition, % (concentration not given with the values) | AID 1979 | C. albicans CaCi-2 + fluconazole, Alamar Blue growth, 48 h | 300,000 compounds, 0.57% hits;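 active means growth inhibition above about 58% in most replicates, limit read from the data, passing the limit was not always enough; inconclusive means exactly half the replicates above a set limit; inactive means most replicates below a set limit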;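 further: all wells also contain fluconazole at 8 µg/ml as a sub-toxic cotreatment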
MIN6 prolif-2 – MIN6 beta-cell replication induction, confirmed. shares compounds with MIN6 prolif-1. MIN6 beta-cell proliferation, ATPlite luminescence, 48 h; cells kept in 0.2% serum; scaled between 0.2% and 10% serum. proliferation increase, % at 50 µM. 920 tested, under 10 active. AID 463095;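 active means proliferation increase above 40% at any of the four tested concentrations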
Numbers stand for hits; 0 = inactive; ? = inconclusive; - = no result given.

SMILES | m5-HT2A agonist | MIN6 prolif-1 | Ins promoter up | SR-BI uptake up | SR-BI DiI inh | Calb FLC | MIN6 prolif-2
O=C(CN(C(=O)CNC(=O)c1ccco1)c1ccc(F)cc1)NC1CCCCC1 | 0 | 0 | - | 0 | 0 | 0 | -
Cc1ccc(NC(=O)CN(C)C(=O)CNC(=O)c2cccs2)cc1 | 0 | 11.8 | - | 0 | 0 | 0 | 0
CCCCOCCCNC(=O)C[C@@H]1C[C@@]2(C(=O)OC)CCCCC=C2N(Cc2cccc3ccccc23)C1=O | 0 | - | - | - | - | - | -
CC(C)(C)N(NC(=O)OCc1ccccc1)C(=O)c1ccccc1Cl | 0 | 0.0 | 0 | 0 | 0 | 0 | 0
CN(C)S(=O)(=O)c1cccc(NC(=O)COC(=O)CCc2nc3ccccc3s2)c1 | 0 | 6.7 | 0 | 0 | 0 | 0 | 0
CS(=O)(=O)NCCNc1ccc(Cl)cc1[N+](=O)[O-] | 0 | 7.7 | 0 | 0 | 0 | 0 | 0
COc1ccc(N2CCN(C(=O)c3c(C)nn(-c4ccccc4)c3C)CC2)cc1 | 0 | 0 | 0 | 0 | 0 | 0 | -
COc1ccc(/C=N/NC(=O)c2cnccn2)cc1O | 0 | 0.0 | 0 | 0 | 0 | 0 | 0
CCOC(=O)c1cnc(-n2nc(C)cc2C)nc1Oc1ccccc1F | 0 | 7.8 | 0 | - | - | 0 | 0
Cc1nc(N)c(CC(Br)CBr)c(Cl)n1 (stereo not given) | 0 | 8.0 | 0 | - | - | 0 | 0
CC1(CNC(=O)C(=O)NCC2(C)CO2)CO1 (stereo not given) | 0 | - | - | 0 | 0 | - | -
Cc1ccccc1N=Nc1c(N)n[nH]c1N | 0 | 7.2 | - | 0 | 0 | 0 | 0
CCc1ccc(NC(=O)C(=O)c2ccccc2NC(C)=O)cc1 | 0 | 0 | - | 0 | 0 | - | -
O=C(CSC1=NNC(c2ccccn2)S1)Nc1ccccc1 (stereo not given) | 0 | 0 | 0 | 0 | 0 | 0 | -
Cc1cc(C(=O)CC#N)c(C)n1-c1ccc(OC(F)F)cc1 | 0 | 0 | 0 | 0 | 0 | 0 | -
Cc1c(C(=O)N2CCCCC2)sc(NC(=O)C(C)C)c1C#N | 0 | 0 | 0 | 0 | 0 | 0 | -
CC(=O)N1CCC(C(=O)N2c3ccccc3N=C(c3ccc4c(c3)OCO4)C2C(=O)Nc2c(C)cccc2C)CC1 (stereo not given) | 0 | - | - | - | - | - | -
COC(=O)Cc1c(O)ccn(CCc2ccc(OC)c(OC)c2)c1=O | 0 | 7.2 | 0 | 0 | 0 | 0 | 0
CCOC(=O)C1=C(COC(=O)/C=C/c2ccc(OC)cc2OC)NC(=O)NC1C (stereo not given) | 0 | 13.1 | - | 0 | 0 | 0 | 0
CN1CCN(C(=O)CCCN2C(=O)/C(=C/c3ccccc3)SC2=S)CC1 | 0 | 7.5 | - | - | - | 0 | 0
Cc1ncc(CO)c(/C=N/NC(=O)c2ccc(O)cc2)c1O | 0 | 0 | 0 | 0 | 0 | 0 | -
COc1ccccc1NC(=O)c1cc(Cl)ccc1NC(=O)c1ccco1 | 0 | 0 | 0 | 0 | 0 | 0 | -
COc1ccc(COn2c(=O)c(C)[n+]([O-])c3ccccc32)cc1OC | 0 | 5.1 | 0 | 0 | 0 | 0 | 0
O=C1NC[C@H](CCCCN2C[C@H](Cc3ccc(O)cc3)N(CCc3ccccc3)C(=O)C2=O)N(CC2CCCCC2)C1=O | 0 | - | - | - | - | - | -
COC(=O)CNC(=O)COC(=O)/C=C/c1ccc2ccccc2n1 | 0 | 10 | 0 | 0 | 0 | 0 | 0
SMILES | m5-HT2A agonist | MIN6 prolif-1 | Ins promoter up | SR-BI uptake up | SR-BI DiI inh | Calb FLC | MIN6 prolif-2
O=C(CN1CCCc2ccccc21)N/N=C/c1ccccc1 | 0 | 0 | 0 | 0 | 0 | 0 | -
CCOc1ccc(CC(=O)Nc2c3c(nn2C(C)(C)C)CS(=O)(=O)C3)cc1 | 0 | 0 | - | 0 | 0 | 0 | -
CCC1(c2ccc(F)cc2)NC(=O)N(CC(=O)Nc2cc(C)on2)C1=O (stereo not given) | 0 | 0 | - | 0 | 0 | - | -
COc1ccc(CN(C)CC(=O)Nc2cccc(S(=O)(=O)N(C)c3ccccc3)c2)c(OC)c1 | 0 | 0 | - | 0 | 0 | - | -
O=C(Cc1ccc(-c2ccccc2)cc1)Nc1ccccc1 | 0 | 6.0 | - | - | - | 0 | 0
CC(C)c1ccc(NC(=O)CCNS(=O)(=O)c2cccc3nsnc23)cc1 | 0 | 4.6 | 0 | 0 | 0 | 0 | 0
CCn1cc(C(=O)OCC(=O)Nc2c(C)n(C)n(-c3ccccc3)c2=O)c(=O)c2ccc(C)nc21 | 0 | 0 | 0 | 0 | 0 | 0 | -
Cc1cc2nc(-c3ccncc3)cc(C(F)(F)F)n2n1 | 0 | 9.3 | 0 | 0 | 0 | 0 | 0
COCCn1c(-c2ccc3ccccc3c2)nc2c1c(=O)[nH]c(=O)n2CC(C)C | 0 | 9.0 | - | 0 | 0 | 0 | 0
COc1ccccc1NC(=O)N1CCN(c2ccccc2F)CC1 | 0 | 7.3 | 0 | 0 | 0 | 0 | 0
COc1ccc(CCC(=O)NCC23CC4CC(CC(C4)C2)C3)cc1 | 0 | 0 | - | 0 | 0 | 0 | -
CCC1CCC(N2CCN(c3ccccc3F)CC2)CC1 (stereo not given) | 0 | 0 | - | 0 | 0 | 0 | -
Brc1cc2c(cc1C1Nc3ccccc3C3C=CCC31)OCO2 (stereo not given) | 0 | 0 | 0 | 0 | 0 | 0 | -
COC(=O)c1ccc(N2CCN(C)CC2)c(NC(=O)COc2ccc(C)cc2)c1 | 0 | 11.2 | - | 0 | 0 | 0 | 0
S=c1[nH]nc(-c2ccc3ccccc3n2)n1Cc1ccccc1 | 0 | 8.6 | 0 | 0 | 0 | 0 | 0
COc1cccc(/C=N/n2c(C3CCCCC3)n[nH]c2=S)c1 | 0 | 6.9 | - | 0 | 0 | 0 | 0
O=C(Nc1ccc2c(c1)OCO2)C1Cc2c(-c3ccccc3Oc3ccccc3)ccnc2O1 (stereo not given) | 0 | - | - | - | - | - | -
CC(=O)c1c(C)[nH]c(C(=O)OCC(=O)Nc2cccc(S(=O)(=O)N3CCCC3)c2)c1C | 0 | 0 | 0 | 0 | 0 | 0 | -
CC1(C)OC(=O)C2=C(C[C@@H](CCOCc3ccccc3)O[C@@H]2c2ccc(F)cc2)O1 | 0 | - | - | - | - | - | -
COC(=O)CCCCCCCCCC[N+]1(C)CCCCC1 | 0 | 0 | 0 | 0 | 0 | 0 | -
CC1CCCC(NC(=S)Nc2cccc(S(=O)(=O)N(C)C)c2)C1C (stereo not given) | 0 | 0 | 0 | 0 | 0 | 0 | -
Cn1c(Cl)c(/C=N/OC(=O)c2ccccc2Cl)c2ccccc21 | 0 | 0 | 0 | 0 | 0 | 0 | -
CC(C)c1ccc(NC(=O)Nc2nc(C(N)c3ccccc3Cl)cs2)cc1 (stereo not given) | 0 | - | - | - | - | - | -
COc1ccc(/C=N/NC(=O)c2cc3c(OC)ccc(OC)c3[nH]2)cc1O | 0 | 0 | - | 0 | 0 | 0 | -
CCCCOCCCn1c(-c2ccco2)nc2nc3ccccc3nc21 | 0 | 7.8 | 0 | 0 | 0 | 0 | 0
O=C(NCc1cccnc1)c1cccn1-c1ncc(C(F)(F)F)cc1Cl | 0 | 8.8 | 0 | 0 | 0 | 0 | 0
